Experimental findings from ChEMBL document CHEMBL3414461, “Clerodane type diterpene as a novel antifungal agent from Polyalthia longifolia var. pendula” (Eur J Med Chem, 2015) are described below.

Each structure is given as a SMILES string. In brackets after ≈: the same amount, converted by molar mass. Activity calls are given as the source filed them. The calls are words filed in the database; no cut-off is given here.

The subject of series [1] is Candida albicans. Nature of the series: Antifungal activity against Candida albicans NCIM 3557 assessed as inhibition of 50% germ tube formation. In kind it is functional.
The subject of series [2] is Candida albicans. Nature of the series: Antifungal activity against Candida albicans NCIM 3471 after 24 to 48 hrs by microbroth dilution method. In kind it is functional. In a few lines: (§1)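 Broth microdilution per CLSI. DMSO stock diluted 1:40 in YPG medium, then two-fold serial dilution across […] range. Inoculum: log-phase yeast cells (~2 × 10^4 cfu/mL) grown in YPG broth, or spores for phytopathogens. Incubated 24–48 h; growth read as absorbance at 600 nm. MIC is the lowest concentration giving >90% growth inhibition versus control; IC50 is the concentration giving 50% inhibition.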
(In general: In broth dilution the organism is exposed to a series of concentrations in liquid medium.)

For a further series, the system named is Cryptococcus neoformans. In words: Antifungal activity against Cryptococcus neoformans NCIM 3542 after 24 to 48 hrs by microbroth dilution method. In kind it is functional. In outline:
as §1

The next series relates to Aspergillus fumigatus. Nature of the series: Antifungal activity against Aspergillus fumigatus NCIM 902 after 24 to 48 hrs by microbroth dilution method. In kind it is functional. In a few lines: as §1
For a further series, the system named is Neurospora crassa. Nature of the series: Antifungal activity against Neurospora crassa NCIM 870 after 24 to 48 hrs by microbroth dilution method. The class given is functional. In a few lines: as §1
The test system of series [3] is Candida albicans. Nature of the series: Antifungal activity against Candida albicans NCIM 3557 after 24 to 48 hrs by microbroth dilution method. The class given is functional. In outline: as §1
The next series relates to Aspergillus niger. In words: Antifungal activity against Aspergillus niger NCIM 628 after 24 to 48 hrs by microbroth dilution method. In kind it is functional. In outline: as §1
In series [4] the test system is Candida albicans. In words: Induction of ROS generation in Candida albicans NCIM 3557 at 50.3 to 201.2 uM after 200 mins by DHR123 staining-based fluorescence assay. In kind it is functional, organism-based. In a few lines:
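1×10^6 C. albicans NCIM3557 cells grown in YPG broth with compound at 37 °C for 200 min. Cells washed, then DHR123 added at […] final (from ethanol stock) in PBS for 30 min. Cells washed, resuspended in PBS, and fluorescence read (ex 480/em 525 nm) by epifluorescence microscopy. Untreated cells served as negative control and H2O2-treated cells as positive control.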

The next series deals with Nakaseomyces glabratus. Nature of the series: Antifungal activity against Candida glabrata NCIM 3237 after 24 to 48 hrs by microbroth dilution method. In kind it is functional. In outline:
as §1

The nature of series [5]: Cytotoxicity against sheep RBC assessed as haemolytic activity at 1200 uM after 2 hrs by spectrophotometry. In kind it is cell-based, Ovis aries, Erythrocyte. The conditions noted are these: sheep red blood cells, read-out: Activity. In outline:
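Sheep RBCs washed with PBS (pH 7.0), resuspended to a 4% suspension, mixed 1:1 with PBS containing test compound. Incubated 37 °C for 2 h, centrifuged 2000 rpm for 5 min, supernatant absorbance read at 545 nm. PBS set as 0% lysis and 0.1% Triton X-100 as 100%. Percent haemolysis calculated relative to these; triplicates averaged.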

In the next series the test system is Fusarium oxysporum. Nature of the series: Antifungal activity against Fusarium oxysporum NCIM 1043 after 24 to 48 hrs by microbroth dilution method. In kind it is functional. In a few lines:
as §1

Series [6] has as its system Candida albicans. In words: Induction of ROS generation in Candida albicans NCIM 3557 at 25.2 to 100.6 uM after 60 mins by DCFH-DA staining-based fluorescence assay. In kind it is functional, organism-based.

The term MIC90 denotes an inhibitory concentration at the 90% level, which refers to growth in some studies and to a panel of isolates in others.

As to `CC1=CCC[C@@H]2[C@@](C)(CCC3=CC(=O)O[C@@H]3O)[C@H](C)CC[C@@]12C`, the “Concentration for 50% inhibition of germ tube formation (IC50)” value (“Concentration for 50% inhibition” for short) with Candida albicans [1] was found to be 25.14 µM. The MIC90 came to 805 µM (≈ 256 µg/mL) in the series with Candida albicans [2]; 101 µM (≈ 32 µg/mL) against Cryptococcus neoformans; 805 µM (≈ 256 µg/mL) against Aspergillus fumigatus; 201 µM (≈ 64.1 µg/mL) in the series on Neurospora crassa; 50.3 µM (≈ 16 µg/mL) in the series with Candida albicans [3]; 805 µM (≈ 256 µg/mL) in the series on Aspergillus niger. The MIC90 with Nakaseomyces glabratus and against Fusarium oxysporum was 805 µM (≈ 256 µg/mL) each time. For the same compound, the result with Candida albicans [4] and with Candida albicans [6] was Active. Also, the hemolysis at 2 h, 1200 µM in series [5] is less than 15%.
Turning to `C[C@@H]1CC[C@]2(C)[C@H](CC[C@@H]3O[C@@]32C)[C@@]1(C)CCC1=CC(=O)O[C@@H]1O`, the “Concentration for 50% inhibition” value in the series on Candida albicans [1] amounted to 191.6 µM. In addition, the MIC90 against Candida albicans [2], in the series with Cryptococcus neoformans, with Aspergillus fumigatus, with Neurospora crassa, against Candida albicans [3] and against Aspergillus niger was more than 600 µM throughout. In addition, the MIC90 in the series with Nakaseomyces glabratus and in the series on Fusarium oxysporum was more than 600 µM in each case. In series [5], the hemolysis at 2 h, 1200 µM is less than 15%.
With `CC1=CCC[C@@H]2[C@@](C)(CCC3=CC(=O)OC3OC(=O)OC(C)(C)C)[C@H](C)CC[C@@]12C` (mixture of isomers), in the series on Candida albicans [1], the “Concentration for 50% inhibition” value came to 153.1 µM. In addition, the MIC90 with Candida albicans [2], against Cryptococcus neoformans, in the series on Aspergillus fumigatus, with Neurospora crassa, against Candida albicans [3] and against Aspergillus niger was more than 600 µM each time. The MIC90 in the series on Nakaseomyces glabratus and in the series on Fusarium oxysporum was more than 600 µM in each case. In [5], the hemolysis at 2 h, 1200 µM was less than 15%.
For `CC(=O)OC1OC(=O)C=C1CC[C@@]1(C)[C@H](C)CC[C@@]2(C)C(C)=CCC[C@H]12` (mixture of isomers), the “Concentration for 50% inhibition” value in the series with Candida albicans [1] was found to be 177.8 µM. In addition, the MIC90 with Candida albicans [2], against Cryptococcus neoformans, in the series with Aspergillus fumigatus, against Neurospora crassa, with Candida albicans [3] and against Aspergillus niger was more than 600 µM in each case. Further, the MIC90 in the series with Nakaseomyces glabratus and in the series on Fusarium oxysporum was more than 600 µM in each case. For the same compound, in series [5], the hemolysis at 2 h, 1200 µM is less than 15%.
